ChEMBL document CHEMBL1134770, “Novel, potent, and selective phosphodiesterase 5 inhibitors: synthesis and biological activities of a series of 4-aryl-1-isoquinolinone derivatives” (J Med Chem, 2001)

Key:
[1] = biological target: T1, cGMP-dependent 3',5'-cyclic phosphodiesterase (Bos taurus, UniProt P14099); test: Inhibition of bovine adrenal gland Phosphodiesterase 2 (PDE2)
T1 sequence (P14099 whole entry): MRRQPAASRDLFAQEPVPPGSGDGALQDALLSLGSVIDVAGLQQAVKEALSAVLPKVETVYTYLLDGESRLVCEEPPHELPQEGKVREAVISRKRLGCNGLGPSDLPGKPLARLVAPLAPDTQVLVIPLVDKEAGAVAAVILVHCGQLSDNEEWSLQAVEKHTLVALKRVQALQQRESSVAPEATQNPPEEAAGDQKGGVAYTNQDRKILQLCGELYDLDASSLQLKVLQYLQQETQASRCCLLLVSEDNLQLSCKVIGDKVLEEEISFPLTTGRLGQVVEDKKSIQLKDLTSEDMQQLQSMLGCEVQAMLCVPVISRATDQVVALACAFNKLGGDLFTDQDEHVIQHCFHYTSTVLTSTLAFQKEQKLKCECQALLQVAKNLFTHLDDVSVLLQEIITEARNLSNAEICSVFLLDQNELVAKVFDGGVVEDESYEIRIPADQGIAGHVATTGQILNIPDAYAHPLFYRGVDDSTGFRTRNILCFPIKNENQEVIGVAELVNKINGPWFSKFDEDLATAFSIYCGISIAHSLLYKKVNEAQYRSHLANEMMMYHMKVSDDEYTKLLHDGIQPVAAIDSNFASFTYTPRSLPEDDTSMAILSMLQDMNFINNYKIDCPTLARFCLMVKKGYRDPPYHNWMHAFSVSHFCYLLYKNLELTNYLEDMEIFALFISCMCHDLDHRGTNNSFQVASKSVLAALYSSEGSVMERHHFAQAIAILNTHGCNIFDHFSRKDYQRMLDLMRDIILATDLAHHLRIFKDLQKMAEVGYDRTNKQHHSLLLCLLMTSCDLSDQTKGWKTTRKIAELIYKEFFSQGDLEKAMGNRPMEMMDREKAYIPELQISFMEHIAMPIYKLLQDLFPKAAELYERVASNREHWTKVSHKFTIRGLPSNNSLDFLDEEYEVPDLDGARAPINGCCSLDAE
In short: (§1)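 Boiled, then snake-venom nucleotidase for 30 min at 37 °C, methanol stop, Dowex separation, scintillation counting. IC50 from log concentration-inhibition curve (≥4 points), mean of ≥2 duplicate experiments.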

Phosphodiesterase 1 = Phosphodiesterase 1 (Rattus norvegicus, UniProt Q63421+Q9EPR9+Q01066); test: Inhibitory activity against rat heart Phosphodiesterase 1(PDE1); type: protein assay
[2] = biological target: Phosphodiesterase 3 (Canis familiaris); test: Inhibitory activity against canine heart Phosphodiesterase 3 (PDE3)
[3] = biological target: cGMP-specific 3',5'-cyclic phosphodiesterase (Canis lupus familiaris, UniProt O77746); test: Inhibitory activity against canine lung Phosphodiesterase 5 (PDE5); in short: as §1
[4] = Relaxant effect on isolated rabbit corpus cavernosum; type: functional, tissue-based, Oryctolagus cuniculus; conditions: target entry is the homologue from another species
[5] = biological target: Phosphodiesterase 4 (Canis familiaris); test: Inhibition of canine lung Phosphodiesterase 4 (PDE4)

Compound	IC50 [1] [µM]	IC50 (Phosphodiesterase 1) [µM]	IC50 [2] [µM]	IC50 [3] [µM]	EC30 [4] [µM]	IC50 [5] [µM]
CCCc1nn(C)c2c(=O)[nH]c(-c3cc(S(=O)(=O)N4CCN(C)CC4)ccc3OCC)nc12	> 10	–	–	–	–	–
CNc1ccc(-n2c(C(=O)OC)c(-c3cc(OC)c(OC)c(OC)c3)c3cc(OC)c(OC)cc3c2=O)cc1	–	> 10	> 10	> 10	–	–
COC(=O)c1c(-c2cc(OC)c(OC)c(OC)c2)c2cc(OC)c(OC)cc2c(=O)n1Cc1ccccc1	–	3.1	> 10	0.38	–	–
COC(=O)c1c(-c2cc(OC)c(OC)c(OC)c2)c2cc(OC)c(OC)cc2c(=O)n1N1CCOCC1	–	> 10	> 10	0.026	–	–
COC(=O)c1nc(O)c2cc(OC)c(OC)cc2c1-c1cc(OC)c(OC)c(OC)c1	–	> 10	> 10	0.9	–	–
COC(=O)c1c(-c2cc(OC)c(O)c(OC)c2)c2ccc(OCc3ccccn3)cc2c(=O)n1-c1ccc(N)cc1	–	2.6	> 10	0.014	–	–
COC(=O)c1c(-c2cc(OC)c(OC)c(OC)c2)c2cc(OC)c(OC)cc2c(=O)n1C1CCCC1	–	> 10	> 10	0.58	–	–
COC(=O)c1c(-c2cc(OC)c(Br)c(OC)c2)c2ccc(OCc3ccccn3)cc2c(=O)n1-c1ccc(N)cc1.Cl.Cl	2.8	0.46	8.4	0.00022	0.044	0.75
COC(=O)c1c(-c2cc(OC)c(OC)c(OC)c2)c2cc(OC)ccc2c(=O)n1-c1ccc(N)cc1.Cl	–	3.9	> 10	0.097	–	–
COc1cc(-c2c(C(=O)N(C)C)n(-c3ccc(N)cc3)c(=O)c3cc(OCc4ccccn4)ccc23)cc(OC)c1OC.Cl.Cl	–	> 10	> 10	2.1	–	–
COC(=O)c1c(-c2cc(OC)c(OC)c(OC)c2)c2cc(OC)c(OC)cc2c(=O)n1-c1cccc(N)c1.Cl	–	> 10	> 10	0.25	–	–
COC(=O)c1c(-c2cc(OC)c(OC)c(OC)c2)c2cc(OC)c(OC)cc2c(=O)n1-c1ccc(N(C)C)cc1.Cl	–	> 10	> 10	> 10	–	–
COC(=O)c1c(-c2cc(OC)c(OC)c(OC)c2)c2ccc(OCc3ccccc3)cc2c(=O)n1-c1ccc(N)cc1.Cl	> 10	2.1	> 10	0.0012	0.13	6.1
COC(=O)c1c(-c2cc(OC)c(C)c(OC)c2)c2ccc(OCc3ccccn3)cc2c(=O)n1-c1ccc(N)cc1.Cl.Cl	3.5	1.1	> 10	0.00039	0.037	1.7
CCOC(=O)c1c(-c2cc(OC)c(OC)c(OC)c2)c2ccc(OCc3ccccn3)cc2c(=O)n1-c1ccc(N)cc1.Cl.Cl	–	0.55	> 10	0.018	–	–
COC(=O)c1c(-c2cc(O)c(OC)c(OC)c2)c2ccc(OCc3ccccn3)cc2c(=O)n1-c1ccc(N)cc1.Cl.Cl	–	> 10	–	0.0085	–	–
COc1cc(-c2c(C(N)=O)n(-c3ccc(N)cc3)c(=O)c3cc(OCc4ccccn4)ccc23)cc(OC)c1OC.Cl.Cl	–	> 10	> 10	0.49	–	–

Compound	IC50 [1] [µM]	IC50 (Phosphodiesterase 1) [µM]	IC50 [2] [µM]	IC50 [3] [µM]	EC30 [4] [µM]	IC50 [5] [µM]
COC(=O)c1c(-c2cc(OC)c(OC)c(OC)c2)c2ccc(OC)cc2c(=O)n1-c1ccc(N)cc1.Cl	–	1	> 10	0.02	–	–
COc1cc(-c2c(C(=O)O)n(-c3ccc(N)cc3)c(=O)c3cc(OCc4ccccn4)ccc23)cc(OC)c1OC.Cl.Cl	–	> 10	> 10	1.9	–	–
COC(=O)c1c(-c2cc(OC)c(OC)c(OC)c2)c2ccc(OCc3cccnc3)cc2c(=O)n1-c1ccc(N)cc1.Cl.Cl	> 10	3.9	> 10	0.0011	0.0095	3.6
COC(=O)c1c(-c2cc(OC)c(OC)c(OC)c2)c2cc(OC)c(OC)cc2c(=O)n1-c1ccc(N)cc1.Cl	–	> 10	4.4	0.021	–	–
CCOc1cc2c(-c3cc(OC)c(OC)c(OC)c3)c(C(=O)OC)n(-c3ccc(N)cc3)c(=O)c2cc1OCC.Cl	–	> 10	> 10	0.027	–	–
CNC(=O)c1c(-c2cc(OC)c(OC)c(OC)c2)c2ccc(OCc3ccccn3)cc2c(=O)n1-c1ccc(N)cc1.Cl.Cl	–	> 10	> 10	0.22	–	–
COC(=O)c1c(-c2cc(OC)c(OC)c(OC)c2)c2ccc(OCc3ccccn3)cc2c(=O)n1-c1ccc(N)cc1.Cl.Cl	> 10	1.3	–	0.001	0.0079	–
COC(=O)c1c(-c2cc(OC)c(OC)c(OC)c2)c2ccc(OCc3ccncc3)cc2c(=O)n1-c1ccc(N)cc1.Cl.Cl	> 10	9.5	> 10	0.0031	0.012	7
COC(=O)c1c(-c2cc(OC)c(OC)c(OC)c2)c2cc(OC)c(OC)cc2c(=O)n1-c1ccccc1	–	> 10	> 10	0.03	–	–
COC(=O)c1c(-c2cc(OC)c(OC)c(OC)c2)c2cc(OC)c(OC)cc2c(=O)n1-c1ccc(Cl)cc1	–	> 10	> 10	0.17	–	–
COC(=O)c1c(-c2cc(OC)c(OC)c(OC)c2)c2cc(OC)c(OC)cc2c(=O)n1-c1ccc(OC)cc1	–	> 10	–	> 10	–	–
COC(=O)c1c(-c2cc(OC)c(OC)c(OC)c2)c2cc(OC)c(OC)cc2c(=O)n1-c1ccc(O)cc1	–	> 10	> 10	0.11	–	–
COC(=O)c1c(-c2cc(OC)c(OC)c(OC)c2)c2cc(OC)c(OC)cc2c(=O)n1C	–	2.1	8.5	0.23	–	–
COC(=O)c1c(-c2cc(OC)c(OC)c(OC)c2)c2cc(OC)c(OC)cc2c(=O)n1C1CCCCC1	–	> 10	> 10	0.23	–	–
COC(=O)c1c(-c2cc(OC)c(OC)c(OC)c2)c2cc(OC)c(OC)cc2c(=O)n1-c1ccc(NC(C)=O)cc1	–	> 10	> 10	> 10	–	–
COC(=O)c1c(-c2cc(OC)c(OC)c(OC)c2)c2ccc(OCCc3ccccn3)cc2c(=O)n1-c1ccc(N)cc1	–	> 10	> 10	0.005	–	–
COC(=O)c1c(-c2cc(OC)c(OC)c(OC)c2)c2cc(OC)c(OC)cc2c(=O)n1N1CCCCC1	–	> 10	> 10	0.054	–	–
